# Screening results as filed in PubChem.
# The list is not random: actives were taken first. Their share in the collection is about 3%.
# HTR1A agonist: activates the human 5-HT1a serotonin receptor. hit rate 0.56% among 65,000. CHO 5-HT1a Ga15 NFAT-bla reporter, FRET ratio; 0% basal, 100% maximal reference agonist. AID 567. P08908. activation, % at 10 µM;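 active = activation above the screen-wide mean activation plus 3 SD, cut at about 19% in these data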;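 also: 0% = DMSO wells and 100% = 5-CT at EC100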
# S1P3 ag: activates the human S1P3 receptor | Q99500 | S1P3 NFAT-BLA reporter cells, agonism, FRET ratio; relative to 1 µM S1P, basal subtracted | activation, % at 4.5 µM | hit rate 0.1% among 60,000 | AID 373;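 active = activation above the screen-wide mean plus 3 SD, cut at about 4.5% in these data, passing the limit was not always enough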
#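 Assay system: stable CHO line with human S1P3, Gα16, NFAT-BLA reporter; Detection: FRET β-lactamase substrate fluorescence, excitation 405 nm, 460/535 nm emission ratio, background-subtracted; Read-out: percent activation versus median 1 µM S1P response, basal-subtracted, per plate; Incubation: cells plated overnight, compound 4 h 37 °C, substrate 2 h RT.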
# HTR1E antagonist: blocks the human 5-HT1E serotonin receptor; inhibition, % at 6 µM; hit rate 0.99% among 65,000; CHO 5-HT1E Ga15 NFAT-bla reporter, FRET, antagonist; AID 571;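 active = inhibition above a set limit, the mean inhibition across every tested compound plus 3 SD, cut at about 29% in these data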;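 also: signal is the 460 over 535 nm emission ratio of beta-lactamase substrate; 0% = agonist plus DMSO wells and 100% = wells without agonist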
# S1P1 ag-PAM: agonists and agonism potentiators of human S1P1 receptor. P21453. S1P1 CRE-bla cells, forskolin, beta-lactamase FRET, potentiator mode; S1P1 agonist co-added at EC20, 2 nM; 100% = saturating reference agonist, 0% = basal. activation, % at 9.5 µM. hit rate 0.57% among 56,000. AID 449;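 active = activation above a cutoff set at the mean activation of all tested compounds plus 3 SD, cut at about 54% in these data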;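 also: forskolin at 4 µM as EC80 and the EC20 agonist is SEW2871; 100% = SEW2871 at its EC100 plus forskolin at EC80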
# Target sequence (P21453 whole entry, looked up): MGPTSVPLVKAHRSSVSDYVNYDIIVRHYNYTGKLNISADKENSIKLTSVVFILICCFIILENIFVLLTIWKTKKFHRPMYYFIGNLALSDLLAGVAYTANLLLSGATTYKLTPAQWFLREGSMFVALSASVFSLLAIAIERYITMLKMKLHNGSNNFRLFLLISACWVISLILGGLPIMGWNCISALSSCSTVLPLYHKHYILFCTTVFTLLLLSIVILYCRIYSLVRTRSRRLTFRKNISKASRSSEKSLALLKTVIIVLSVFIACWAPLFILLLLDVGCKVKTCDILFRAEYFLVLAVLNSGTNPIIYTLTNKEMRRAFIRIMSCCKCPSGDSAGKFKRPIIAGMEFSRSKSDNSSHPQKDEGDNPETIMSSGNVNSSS
# 5-HT1A blocker: antagonists of human 5-HT1a serotonin receptor. inhibition, % at 10 µM. hit rate 0.68% among 62,000. CHO 5-HT1a Ga15 NFAT-bla reporter, antagonist mode. P08908;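 active = inhibition above the mean of all tested compounds plus 3 SD, cut at about 43% in these data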;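 also: receptor stimulated by 5-CT agonist at 100 nM near EC80; beta-lactamase reporter measured by ratiometric fluorescence of a cleavable substrate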
# 5HT1E ag: 5-HT1E (human) receptor agonism. CHO 5-HT1E Ga15 NFAT-bla reporter, FRET; 0% DMSO wells, 100% control agonist wells. activation, % at 6 µM. hit rate 0.69% among 65,000. AID 574;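 active = activation above a set limit, the screen-wide mean activation plus 3 SD, cut at about 8.5% in these data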;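 also: 100% = positive control agonist at 1 µM giving full maximal response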
# Numbers without * were called inactive; . = no result shown.
SMILES,HTR1A agonist,S1P3 ag,HTR1E antagonist,S1P1 ag-PAM,5-HT1A blocker,5HT1E ag
COc1cccc(-c2cc(C(=O)N3CCN(C(c4ccccc4)c4ccccc4)CC3)no2)c1,-1.0,-2.4,-13.6,7.7,51.8*,3.0
COc1ccc(CSc2nnnn2Cc2ccccc2)cc1OC,-4.2,-1.5,-2.8,5.3,6.7,0.1
C(=C\c1ccccc1)/CSc1nnc(-c2ccccn2)n1Cc1ccco1,0.8,-0.6,20.4,42.6,52.0*,-0.6
O=C(NCCc1c[nH]c2ccccc12)c1c(Cl)nc2sccn12,18.6,.,33.3*,.,-9.3,-1.5
CC[C@@H](C)[C@H](NC(=O)OC(C)(C)C)c1nnc(S(=O)(=O)Cc2cc(C)ccc2C)o1,1.0,-2.1,35.1*,24.9,57.4*,-0.1
Nc1nonc1C(=O)OCC(=O)N1CCCCC1,0.1,-0.4,5.5,3.8,5.3,0.6
CN(Cc1cc2ccccc2[nH]c1=O)S(C)(=O)=O,-3.8,-1.0,-0.7,-1.6,4.8,1.3
Cc1cccc2cc(C#N)c(N3CCN(C)CC3)nc12,1.5,-0.2,-5.3,-15.6,-2.7,23.4*
COc1ccc(C2=CC(c3ccc(OC)c(OC)c3)n3nnnc3N2)c(OC)c1 (configuration not stated),0.3,-0.4,28.6*,-57.3,5.8,0.4
CCN(C(=O)C1CCCCC1)c1nnc(-c2cccnc2)s1,1.5,-0.3,2.7,99.0*,3.1,0.3
COC(=O)C1=C(C)N2C(=O)CSC2=NC1c1ccc2c(c1)OCO2 (configuration not stated),-2.4,0.0,1.0,-14.9,6.5,-0.7
CC(=O)C1=C(C)NC(SCC(=O)c2cc(Cl)ccc2Cl)=C(C#N)C1c1ccco1 (configuration not stated),-2.7,-2.5,31.2*,52.5,32.7,-0.3
CC(=O)n1cc(C2C(=O)CCCC2=O)c2ccccc21,-6.9,-0.2,-3.3,-9.0,13.9,-0.3
NC(=O)c1ccc(OCC(F)(F)C(F)(F)C(F)(F)C(F)(F)C(F)(F)C(F)F)cc1,-2.4,-1.3,8.8,62.8*,17.3,-1.9
CC(=O)Nc1nc(=O)c2ccccc2s1,-5.5,-1.5,-10.0,-1.3,47.3*,-0.7
CN(CC(=O)Nc1nccs1)S(=O)(=O)c1ccc(F)cc1,-2.8,-0.9,6.6,14.8,1.7,-1.0
c1cc(-c2nnc3sc(C4CCCCC4)nn23)ccn1,1.8,0.0,2.0,21.0,.,16.7*
COc1ccccc1-c1cc(C(F)(F)F)nc(S(=O)(=O)CCCC(=O)Nc2cc(C)on2)n1,-4.9,-0.5,45.7*,12.0,10.5,0.4
Nc1nonc1-c1nc2ccccc2n1Cc1ccccc1,-1.5,-1.3,14.4,.,56.1*,-0.2
Cc1ccc2c(C)nc(NC3=NCN(C(C)C)CN3)nc2c1,0.5,0.3,1.8,-20.6,-0.8,-0.3
CCc1nc(SCCO)c2oc3ccccc3c2n1,1.3,-0.6,32.6*,-63.7,9.1,-0.2
CCn1ncc(C2=NOC(C(=O)NCc3ccc(Cl)cc3)C2)c1C (configuration not stated),-4.9,-1.1,58.4*,-16.5,42.0,-0.9
COCCCNC(=O)c1c(N)n(/N=C/c2cccnc2)c2nc3ccccc3nc12,6.6,-2.5,-1.3,-16.1,.,0.1
COc1ccc(-c2cn3c(C)c(C(=O)N4CCCc5ccccc54)sc3n2)cc1,0.4,-2.4,21.4,70.5*,4.4,1.3
Nc1ccc(SC(F)(F)F)cc1C(=O)c1ccccc1,1.9,0.1,2.0,-55.2,26.2,-0.1
SMILES,HTR1A agonist,S1P3 ag,HTR1E antagonist,S1P1 ag-PAM,5-HT1A blocker,5HT1E ag
COc1ccccc1-c1cc(C(F)(F)F)nc(N2CCCC2)n1,5.5,.,2.0,.,-7.2,-0.8
CCCn1c(NCc2ccco2)nc2ccccc21,-2.9,1.4,-8.5,-8.4,4.3,0.0
O=C(O)c1cc(-c2ccccn2)n[nH]1,-2.1,0.2,-11.1,-12.2,2.6,-0.2
COCCn1c(-c2cc(OC)c(OC)c(OC)c2)nc2nc3ccccc3nc21,1.6,0.4,-3.9,2.5,-7.2,-0.3
CC1CC(N(C(=O)c2ccco2)c2ccccc2)c2ccccc2N1 (configuration not stated),-0.6,1.1,-5.9,6.1,9.6,16.2*
CCOc1nc(-c2ccccc2)ccc1-c1noc(-c2ccncc2)n1,-1.6,0.1,-5.8,12.9,-1.5,-0.8
COc1ccc(C2=Nn3c(nnc3-c3cccnc3)SC2)cc1OC,1.3,1.9,33.8*,-52.1,.,-0.2
O=C(Nc1ccc(NC(=O)c2ccco2)nc1)c1ccccn1,-2.5,.,-2.4,.,5.4,34.4*
Fc1ccccc1N1CCN(c2ncnc3[nH]ncc23)CC1,309.9*,0.0,4.9,27.1,-8.0,-0.6
O=C(Nc1ccccc1C(=O)NCCN1CCOCC1)c1ccco1,-0.7,0.3,2.0,-2.7,-17.5,0.2
CCc1nn(-c2cc(Cl)ccc2OC)c2c1C(=O)CCC2,-0.3,-1.1,16.7,-3.8,15.9,-1.4
O=C(NCC1CCCO1)c1ccc(CS(=O)(=O)Cc2ccc(F)cc2)o1 (configuration not stated),-2.7,-1.3,0.4,-7.7,-4.0,-0.5
COc1cccc(OCc2nc3c4cnn(-c5ccccc5)c4ncn3n2)c1,24.2*,-0.6,2.0,6.2,-0.1,-0.1
COc1ccccc1CNC(=O)c1nnc(Cc2ccc(Cl)cc2)o1,19.5*,-1.2,-2.5,4.8,-6.6,0.7
COc1cc(CN2CCN(c3cccc(C)c3C)CC2)cc(OC)c1O,-2.2,-1.7,5.0,-17.5,-1.9,57.0*
CCOC(=O)c1ccccc1NC(=O)Cn1c(-c2nonc2N)nc2ccccc21,-2.1,-2.2,74.4*,-19.0,79.7*,-1.6
CCOc1ccc(Nc2cc(C)nc(-n3nc(C)cc3C)n2)cc1,-4.1,0.0,79.6*,-44.2,52.3*,0.6
Cc1[nH]c(=O)[nH]c(=O)c1CSc1nnc([C@@H](NC(=O)OC(C)(C)C)C(C)C)o1,0.3,0.1,-19.1,10.2,-9.0,0.1
O=C(Nc1ccccc1NC(=O)NC1CCCCC1)NC1CCCCC1,-4.7,-0.5,56.1*,.,7.3,0.9
c1ccc2c(c1)oc1c(NCc3ccc4c(c3)OCO4)ncnc12,0.2,-0.1,-3.3,90.0*,12.1,0.8
COc1cccc(N2CCN(C3CC(=O)N(c4ccc(Cl)c(Cl)c4)C3=O)CC2)c1 (configuration not stated),1.9,0.8,-1.2,-12.0,-6.7,0.3
